# Assay results reported in ChEMBL document CHEMBL1649574, “Prevalence and characterization of heterogeneous vancomycin-intermediate Staphylococcus aureus isolates from 14 cities in China” (2009).
# Columns and labels:
# Type in all cases: functional
# Staphylococcus aureus [1] = assay: Antimicrobial activity against heterogeneous vancomycin-intermediate Staphylococcus aureus assessed as growth inhibition at MIC; set-up: scale not given: the % may be the effect or the level left
# Staphylococcus aureus [2] = assay: Antimicrobial activity against SCCmec type III vancomycin-intermediate Staphylococcus aureus isolate b6k7974 by agar dilution method
# Outline: (§1)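 Agar-dilution MICs were measured on a subset of 200 blood MRSA isolates from China. Agents: oxacillin, rifampin, gentamicin, levofloxacin, erythromycin, vancomycin, teicoplanin, tigecycline, ceftobiprole and linezolid. Phenotype came from the PAP-AUC ratio of each isolate to S. aureus Mu3 (VSSA <0.9; hVISA 0.9 to 1.3; VISA ≥1.3), read on BHI agar with 0 to 8.0 mg/liter vancomycin after 48 h at 35°C.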
# Staphylococcus aureus [3] = assay: Antimicrobial activity against heterogeneous vancomycin-susceptible Staphylococcus aureus assessed as intermediate isolates by agar dilution method
# Staphylococcus aureus [4] = assay: Antimicrobial activity against heterogeneous vancomycin-intermediate Staphylococcus aureus by agar dilution method; outline: as §1
# Staphylococcus aureus [5] = assay: Antimicrobial activity against vancomycin-susceptible Staphylococcus aureus assessed as growth inhibition at 16 times MIC; set-up: scale not given: the % may be the effect or the level left
# Staphylococcus aureus [6] = assay: Antimicrobial activity against heterogeneous vancomycin-intermediate Staphylococcus aureus assessed as growth inhibition at 4 times MIC; set-up: scale not given: the % may be the effect or the level left
# Staphylococcus aureus [7] = assay: Antimicrobial activity against SCCmec type III vancomycin-intermediate Staphylococcus aureus isolate gz07030 by agar dilution method; outline: as §1
# Staphylococcus aureus [8] = assay: Antimicrobial activity against SCCmec type III vancomycin-intermediate Staphylococcus aureus isolate 15b52 by agar dilution method; outline: as §1
# Staphylococcus aureus [9] = assay: Antimicrobial activity against SCCmec type III vancomycin-intermediate Staphylococcus aureus isolate b4k6307 by agar dilution method; outline: as §1
# Staphylococcus aureus [10] = assay: Antimicrobial activity against vancomycin-susceptible Staphylococcus aureus assessed as growth inhibition at 0.5 times MIC; set-up: scale not given: the % may be the effect or the level left
# Staphylococcus aureus [11] = assay: Antimicrobial activity against SCCmec type III vancomycin-intermediate Staphylococcus aureus isolate b5k3578 by agar dilution method; outline: as §1
# Staphylococcus aureus [12] = assay: Antimicrobial activity against SCCmec type II vancomycin-intermediate Staphylococcus aureus isolate 4sy32 by agar dilution method; outline: as §1
# Staphylococcus aureus [13] = assay: Antimicrobial activity against vancomycin-susceptible Staphylococcus aureus by agar dilution method; outline: as §1
# Staphylococcus aureus [14] = assay: Antimicrobial activity against heterogeneous vancomycin-intermediate Staphylococcus aureus assessed as growth inhibition at 0.125 times MIC; set-up: scale not given: the % may be the effect or the level left
# Staphylococcus aureus [15] = assay: Antimicrobial activity against SCCmec type III vancomycin-intermediate Staphylococcus aureus isolate b3k2345 by agar dilution method; outline: as §1
# Staphylococcus aureus [16] = assay: Antimicrobial activity against SCCmec type II vancomycin-intermediate Staphylococcus aureus isolate 4sy39 by agar dilution method; outline: as §1
# Staphylococcus aureus [17] = assay: Antimicrobial activity against SCCmec type III vancomycin-intermediate Staphylococcus aureus isolate b6k1642 by agar dilution method; outline: as §1
# Staphylococcus aureus [18] = assay: Antimicrobial activity against SCCmec type II vancomycin-intermediate Staphylococcus aureus isolate sh06024 by agar dilution method; outline: as §1
# Staphylococcus aureus [19] = assay: Antimicrobial activity against vancomycin-susceptible Staphylococcus aureus assessed as growth inhibition at MIC; set-up: scale not given: the % may be the effect or the level left
# Staphylococcus aureus [20] = assay: Antimicrobial activity against heterogeneous vancomycin-intermediate Staphylococcus aureus assessed as growth inhibition at 0.5 times MIC; set-up: scale not given: the % may be the effect or the level left
# Staphylococcus aureus [21] = assay: Antimicrobial activity against SCCmec type III vancomycin-intermediate Staphylococcus aureus isolate zj07028 by agar dilution method; outline: as §1
# Staphylococcus aureus [22] = assay: Antimicrobial activity against SCCmec type II vancomycin-intermediate Staphylococcus aureus isolate 6zjsau7 by agar dilution method; outline: as §1
# Staphylococcus aureus [23] = assay: Antimicrobial activity against vancomycin-intermediate Staphylococcus aureus by agar dilution method; outline: as §1
# Staphylococcus aureus [24] = assay: Antimicrobial activity against SCCmec type II vancomycin-intermediate Staphylococcus aureus isolate 07b63 by agar dilution method; outline: as §1
# Staphylococcus aureus [25] = assay: Antimicrobial activity against SCCmec type III vancomycin-intermediate Staphylococcus aureus isolate xa07029 by agar dilution method; outline: as §1
# Staphylococcus aureus [26] = assay: Antimicrobial activity against SCCmec type III vancomycin-intermediate Staphylococcus aureus isolate b5k3529 by agar dilution method; outline: as §1
# Staphylococcus aureus [27] = assay: Antimicrobial activity against SCCmec type III vancomycin-intermediate Staphylococcus aureus isolate 5zjsau3 by agar dilution method; outline: as §1
# Staphylococcus aureus [28] = assay: Antimicrobial activity against SCCmec type III vancomycin-intermediate Staphylococcus aureus isolate bd4768 by agar dilution method; outline: as §1
# Staphylococcus aureus [29] = assay: Antimicrobial activity against heterogeneous vancomycin-intermediate Staphylococcus aureus assessed as susceptible isolates by agar dilution method
# Outline: (§2)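 MICs by agar dilution for all 200 MRSA blood isolates (oxacillin, rifampin, gentamicin, levofloxacin, erythromycin, vancomycin, teicoplanin, tigecycline, ceftobiprole, linezolid). Isolates were grouped by PAP-AUC ratio against S. aureus Mu3: below 0.9 VSSA, 0.9 to 1.3 hVISA, 1.3 or more VISA.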
# Staphylococcus aureus [30] = assay: Antimicrobial activity against vancomycin-susceptible Staphylococcus aureus assessed as growth inhibition at 4 times MIC; set-up: scale not given: the % may be the effect or the level left
# Staphylococcus aureus [31] = assay: Antimicrobial activity against heterogeneous vancomycin-susceptible Staphylococcus aureus assessed as susceptible isolates by agar dilution method; outline: as §2
# Staphylococcus aureus [32] = assay: Antimicrobial activity against vancomycin-susceptible Staphylococcus aureus assessed as growth inhibition at 0.125 times MIC; set-up: scale not given: the % may be the effect or the level left
# Staphylococcus aureus [33] = assay: Antimicrobial activity against SCCmec type III vancomycin-intermediate Staphylococcus aureus isolate b3k5923 by agar dilution method; outline: as §1
# Staphylococcus aureus [34] = assay: Antimicrobial activity against SCCmec type II vancomycin-intermediate Staphylococcus aureus isolate b2k4781 by agar dilution method; outline: as §1
# Staphylococcus aureus [35] = assay: Antimicrobial activity against SCCmec type IV vancomycin-intermediate Staphylococcus aureus isolate 06b41 by agar dilution method; outline: as §1
# Staphylococcus aureus [36] = assay: Antimicrobial activity against vancomycin-susceptible Staphylococcus aureus assessed as growth inhibition at 0.25 times MIC; set-up: scale not given: the % may be the effect or the level left
# Staphylococcus aureus [37] = assay: Antimicrobial activity against vancomycin-susceptible Staphylococcus aureus assessed as growth inhibition at 2 times MIC; set-up: scale not given: the % may be the effect or the level left
# Staphylococcus aureus [38] = assay: Antimicrobial activity against SCCmec type III vancomycin-intermediate Staphylococcus aureus isolate gs07022 by agar dilution method; outline: as §1
# Staphylococcus aureus [39] = assay: Antimicrobial activity against heterogeneous vancomycin-intermediate Staphylococcus aureus assessed as intermediate isolates by agar dilution method; outline: as §2
# Staphylococcus aureus [40] = assay: Antimicrobial activity against heterogeneous vancomycin-intermediate Staphylococcus aureus assessed as growth inhibition at 0.25 times MIC; set-up: scale not given: the % may be the effect or the level left
# Staphylococcus aureus [41] = assay: Antimicrobial activity against SCCmec type III vancomycin-intermediate Staphylococcus aureus isolate gz06040 by agar dilution method; outline: as §1
# Staphylococcus aureus [42] = assay: Antimicrobial activity against heterogeneous vancomycin-intermediate Staphylococcus aureus assessed as growth inhibition at 16 times MIC; set-up: scale not given: the % may be the effect or the level left
# Staphylococcus aureus [43] = assay: Antimicrobial activity against SCCmec type III vancomycin-intermediate Staphylococcus aureus isolate b2k3421 by agar dilution method; outline: as §1
# Staphylococcus aureus [44] = assay: Antimicrobial activity against heterogeneous vancomycin-intermediate Staphylococcus aureus assessed as growth inhibition at 2 times MIC; set-up: scale not given: the % may be the effect or the level left
# Staphylococcus aureus [45] = assay: Antimicrobial activity against SCCmec type III vancomycin-intermediate Staphylococcus aureus isolate gz06051 by agar dilution method; outline: as §1
# Staphylococcus aureus [46] = assay: Antimicrobial activity against SCCmec type III vancomycin-intermediate Staphylococcus aureus isolate 11b091 by agar dilution method; outline: as §1
# Staphylococcus aureus [47] = assay: Antimicrobial activity against SCCmec type III vancomycin-intermediate Staphylococcus aureus isolate sh07043 by agar dilution method; outline: as §1
# Staphylococcus aureus [48] = assay: Antimicrobial activity against SCCmec type III vancomycin-intermediate Staphylococcus aureus isolate 13b16 by agar dilution method; outline: as §1
smiles,measurement,setting,value
CC(=O)NC[C@H]1CN(c2ccc(N3CCOCC3)c(F)c2)C(=O)O1 [LINEZOLID],Activity,Staphylococcus aureus [1],85.2%
same,MIC,Staphylococcus aureus [2],1 µg/mL
same,Activity,Staphylococcus aureus [3],0%
same,MIC50,Staphylococcus aureus [4],1 µg/mL
same,MIC90,Staphylococcus aureus [4],2 µg/mL
same,Activity,Staphylococcus aureus [5],100%
same,Activity,Staphylococcus aureus [6],100%
same,MIC,Staphylococcus aureus [7],1 µg/mL
same,MIC,Staphylococcus aureus [8],0.5 µg/mL
same,MIC,Staphylococcus aureus [9],0.5 µg/mL
same,Activity,Staphylococcus aureus [10],31.2%
same,MIC,Staphylococcus aureus [11],0.5 µg/mL
same,MIC,Staphylococcus aureus [12],1 µg/mL
same,MIC50,Staphylococcus aureus [13],1 µg/mL
same,MIC90,Staphylococcus aureus [13],2 µg/mL
same,Activity,Staphylococcus aureus [14],0%
same,MIC,Staphylococcus aureus [15],0.5 µg/mL
same,MIC,Staphylococcus aureus [16],1 µg/mL
same,MIC,Staphylococcus aureus [17],1 µg/mL
same,MIC,Staphylococcus aureus [18],0.5 µg/mL
same,Activity,Staphylococcus aureus [19],82.7%
same,Activity,Staphylococcus aureus [20],33.3%
same,MIC,Staphylococcus aureus [21],1 µg/mL
same,MIC,Staphylococcus aureus [22],1 µg/mL
same,MIC,Staphylococcus aureus [23],1 µg/mL
same,MIC,Staphylococcus aureus [24],1 µg/mL
same,MIC,Staphylococcus aureus [25],1 µg/mL
same,MIC,Staphylococcus aureus [26],0.5 µg/mL
same,MIC,Staphylococcus aureus [27],1 µg/mL
same,MIC,Staphylococcus aureus [28],1 µg/mL
same,Activity,Staphylococcus aureus [29],100%
same,Activity,Staphylococcus aureus [30],100%
same,Activity,Staphylococcus aureus [31],100%
same,Activity,Staphylococcus aureus [32],0.58%
same,MIC,Staphylococcus aureus [33],0.5 µg/mL
same,MIC,Staphylococcus aureus [34],0.5 µg/mL
same,MIC,Staphylococcus aureus [35],1 µg/mL
same,Activity,Staphylococcus aureus [36],1.16%
same,Activity,Staphylococcus aureus [37],100%
same,MIC,Staphylococcus aureus [38],1 µg/mL
same,Activity,Staphylococcus aureus [39],0%
same,Activity,Staphylococcus aureus [40],0%
same,MIC,Staphylococcus aureus [41],1 µg/mL
same,Activity,Staphylococcus aureus [42],100%
same,MIC,Staphylococcus aureus [43],0.5 µg/mL
same,Activity,Staphylococcus aureus [44],100%
Cc1onc(-c2ccccc2)c1C(=O)N[C@@H]1C(=O)N2[C@@H]1SC(C)(C)[C@@H]2C(=O)O [OXACILLIN],MIC,Staphylococcus aureus [2],> 64 µg/mL
same,MIC,Staphylococcus aureus [7],> 64 µg/mL
same,MIC,Staphylococcus aureus [8],> 64 µg/mL
same,MIC,Staphylococcus aureus [9],> 64 µg/mL
same,MIC,Staphylococcus aureus [11],> 64 µg/mL
same,MIC,Staphylococcus aureus [12],256 µg/mL
same,MIC,Staphylococcus aureus [45],> 64 µg/mL
same,MIC,Staphylococcus aureus [15],> 64 µg/mL
same,MIC,Staphylococcus aureus [16],256 µg/mL
same,MIC,Staphylococcus aureus [17],> 64 µg/mL
same,MIC,Staphylococcus aureus [18],> 64 µg/mL
same,MIC,Staphylococcus aureus [21],> 64 µg/mL
same,MIC,Staphylococcus aureus [22],> 64 µg/mL
same,MIC,Staphylococcus aureus [24],> 64 µg/mL
same,MIC,Staphylococcus aureus [25],> 64 µg/mL
same,MIC,Staphylococcus aureus [26],> 64 µg/mL
same,MIC,Staphylococcus aureus [27],> 64 µg/mL
same,MIC,Staphylococcus aureus [28],> 64 µg/mL
same,MIC,Staphylococcus aureus [33],> 64 µg/mL
same,MIC,Staphylococcus aureus [34],> 64 µg/mL
same,MIC,Staphylococcus aureus [35],8 µg/mL
same,MIC,Staphylococcus aureus [38],8 µg/mL
same,MIC,Staphylococcus aureus [46],> 64 µg/mL
same,MIC,Staphylococcus aureus [41],32 µg/mL
same,MIC,Staphylococcus aureus [47],> 64 µg/mL
same,MIC,Staphylococcus aureus [43],> 64 µg/mL
same,MIC,Staphylococcus aureus [48],> 64 µg/mL
